{
  "source": "paper PMC12800297",
  "about": "(Communications Chemistry, 2025)",
  "key": {"[1]": {"tested_on": "A2AR (thermostabilized A2AR-BRIL)", "test": "MIDAS equilibrium dialysis with LC-MS metabolite screen", "assay_type": "binding, human", "conditions": "p < 0.05, Supplementary Fig. 2a"}, "[2]": {"tested_on": "A2AR H278 to alanine", "conditions": "H278 mutated to alanine; cited from earlier work"}, "[3]": {"tested_on": "A2AR V84 to alanine", "conditions": "V84 mutated to alanine; cited from earlier work"}, "[4]": {"target": "A2AR-ΔCTD (Homo sapiens, UniProt P29274, N154A)", "sequence (P29274 8-316 N154A)": "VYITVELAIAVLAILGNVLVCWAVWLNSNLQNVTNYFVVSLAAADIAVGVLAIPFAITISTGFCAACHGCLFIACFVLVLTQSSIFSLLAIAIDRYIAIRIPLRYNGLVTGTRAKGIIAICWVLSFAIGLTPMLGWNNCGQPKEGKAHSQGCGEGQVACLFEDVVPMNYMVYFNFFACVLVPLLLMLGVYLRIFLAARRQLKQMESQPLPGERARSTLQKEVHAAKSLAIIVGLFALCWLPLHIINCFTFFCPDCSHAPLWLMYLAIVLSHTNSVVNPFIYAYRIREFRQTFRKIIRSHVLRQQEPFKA", "test": "Competition fluorescence polarization", "assay_type": "binding", "in_short": "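Receptor was preincubated with metabolite for 10 min, then mixed with fluorescent NECA (10 nM final) for 10 min at room temperature with gentle shaking. Fluorescence polarization was read.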"}, "[5]": {"target": "T1, A2AR (Homo sapiens, UniProt P29274, N154A)", "T1 sequence (P29274 8-316 N154A)": "as above", "test": "GTP hydrolysis assay", "assay_type": "biochemical", "conditions": "for agonist efficacy: GTP hydrolysis assay; for fold decrease/reduction in potency compared to adenosine: GTP hydrolysis assay EC50 values; for Activation screen: metabolites at 10 μM, replicates"}, "[6]": {"tested_on": "HEK293 cells stably expressing A2AR", "test": "HTRF cAMP detection assay, agonist activation", "assay_type": "cell-based, human"}, "[7]": {"target": "A2AR Q163E/H75A (Homo sapiens, UniProt P29274, H75A/N154A/Q163E)", "sequence (P29274 8-316 H75A/N154A/Q163E)": "as the sequence (P29274 8-316 N154A) above, with H68A, Q156E counted along it", "test": "GTP hydrolysis inhibition comparison, A2AR mutant", "assay_type": "biochemical", "conditions": "20 µM PGD2, Supplementary Fig. 10"}, "[8]": {"target": "T1, A2AR", "test": "Differential scanning fluorimetry", "assay_type": "binding", "conditions": "dose-response DSF"}, "[9]": {"target": "T1, A2AR", "test": "GTP hydrolysis assay", "assay_type": "biochemical", "conditions": "for Inhibition screen: metabolites at 100 μM, with adenosine, replicates, 100 µM"}, "[10]": {"target": "A2AR H75A (Homo sapiens, UniProt P29274, H75A/N154A)", "sequence (P29274 8-316 H75A/N154A)": "as the sequence (P29274 8-316 N154A) above, with H68A counted along it", "test": "GTP hydrolysis inhibition comparison, A2AR mutant", "assay_type": "biochemical", "conditions": "20 µM PGD2, Supplementary Fig. 10"}, "[11]": {"tested_on": "HEK293 cells stably expressing A2AR", "test": "HTRF cAMP detection assay, inhibition of adenosine-induced cAMP production", "assay_type": "cell-based, human", "conditions": "for inhibition of adenosine-induced cAMP production: concentration-dependent assay"}, "[12]": {"target": "A2AR K233A (Homo sapiens, UniProt P29274, K233A/N154A)", "sequence (P29274 8-316 N154A/K233A)": "as the sequence (P29274 8-316 N154A) above, with K226A counted along it", "test": "GTP hydrolysis inhibition comparison, A2AR mutant", "assay_type": "biochemical", "conditions": "20 µM PGD2, Supplementary Fig. 10"}},
  "note": "Entries after “also recorded” stand apart in the source; their conditions may differ.",
  "data": [
    {"smiles": "Nc1ncnc2[nH]cnc12", "note": "[Adenine]", "values": [
      {"measurement": "MIDAS enrichment, statistical significance", "setting": "[1]", "value": "significantly enriched"}
    ]},
    {"smiles": "CCNC(=O)[C@H]1O[C@@H](n2cnc3c(N)nc(NCCc4ccc(CCC(=O)O)cc4)nc32)[C@H](O)[C@@H]1O", "note": "[CGS21680]", "values": [
      {"measurement": "reduction in binding", "setting": "[2]", "value": "> 98", "unit": "%"},
      {"measurement": "reduction in binding", "setting": "[3]", "value": "> 98", "unit": "%"}
    ]},
    {"smiles": "Nc1ncnc2c1ncn2[C@H]1C[C@H](O)[C@@H](CO)O1", "note": "[DA, 2’-deoxyadenosine]", "values": [
      {"measurement": "effect on affinity of fluorescently labeled NECA to A2AR", "setting": "[4]; 100 µM SAH or DA", "value": "reduced the affinity of NECA"},
      {"measurement": "EC50", "setting": "[5]", "value": 15, "unit": "µM"},
      {"measurement": "agonist efficacy", "setting": "[5]", "value": "full agonists"},
      {"measurement": "fold decrease/reduction in potency compared to adenosine", "setting": "[5]", "value": "> 800", "unit": "fold"},
      {"measurement": "Activation screen", "setting": "[5]", "value": "activated A2AR; also recorded: sub-maximal activation"},
      {"measurement": "A2AR activation in HEK293 cells", "setting": "[6]; cell-based cAMP detection assay, Supplementary Fig. 12c", "value": "required millimolar concentrations for activation"},
      {"measurement": "MIDAS enrichment, statistical significance", "setting": "[1]", "value": "did not meet the statistical significance threshold"}
    ]},
    {"smiles": "CN(C)c1ncnc2nc[nH]c12", "note": "[DMAP, dimethylaminopurine]", "values": [
      {"measurement": "MIDAS enrichment, statistical significance", "setting": "[1]", "value": "significantly enriched"}
    ]},
    {"smiles": "CCCCC[C@H](O)/C=C/[C@H]1C(=O)C[C@H](O)[C@@H]1C/C=C\\CCCC(=O)O", "note": "[PGD2, prostaglandin D2]", "values": [
      {"measurement": "effect on affinity of fluorescently labeled NECA to A2AR", "setting": "[4]; 500 µM prostaglandin", "value": "none of the three prostaglandins – PGI2, PGE2, and PGD2 were able to displace a fluorescently-labeled orthosteric ligand"},
      {"measurement": "change of PGD2-mediated inhibition by mutation", "setting": "[7]", "value": "minor reduction of inhibition"},
      {"measurement": "effect on melting temperature (Tm) of A2AR", "setting": "[8]", "value": "concentration-dependent increase in the melting temperature (Tm)"},
      {"measurement": "inhibition of A2AR in competition activity assay", "setting": "[9]; 500 μM PGD2, saturating adenosine up to 100 µM", "value": "sustained inhibition; also recorded: near-complete inhibition"},
      {"measurement": "IC50", "setting": "[9]; IC50, dose-response assay, Supplementary Fig. 5a", "value": 180, "unit": "µM"},
      {"measurement": "Inhibition screen", "setting": "[9]", "value": "completely inhibiting A2AR activity"},
      {"measurement": "change of PGD2-mediated inhibition by mutation", "setting": "[10]", "value": "comparatively no effect"},
      {"measurement": "fold increase in the IC50 in cell-based assay relative to protein-based assay", "setting": "[11]; HTRF cAMP vs GTP hydrolysis", "value": "approximately 8 fold"},
      {"measurement": "inhibition of adenosine-induced cAMP production", "setting": "[11]", "value": "near-complete inhibition"},
      {"measurement": "change of PGD2-mediated inhibition by mutation", "setting": "[12]", "value": "no change"},
      {"measurement": "MIDAS enrichment, statistical significance", "setting": "[1]", "value": "significantly enriched"}
    ]},
    {"smiles": "CCCCC[C@H](O)/C=C/[C@H]1[C@H](O)CC(=O)[C@@H]1C/C=C\\CCCC(=O)O", "note": "[PGE2]", "values": [
      {"measurement": "effect on affinity of fluorescently labeled NECA to A2AR", "setting": "[4]; 500 µM prostaglandin", "value": "none of the three prostaglandins – PGI2, PGE2, and PGD2 were able to displace a fluorescently-labeled orthosteric ligand"},
      {"measurement": "Inhibition screen", "setting": "[9]", "value": "no effect"},
      {"measurement": "inhibition of adenosine-induced cAMP production", "setting": "[11]", "value": "no significant effect"},
      {"measurement": "MIDAS enrichment, statistical significance", "setting": "[1]", "value": "significantly enriched"}
    ]},
    {"smiles": "CCCCC[C@H](O)/C=C/[C@@H]1[C@H]2C/C(=C/CCCC(=O)O)O[C@H]2C[C@H]1O", "note": "[PGI2]", "values": [
      {"measurement": "effect on affinity of fluorescently labeled NECA to A2AR", "setting": "[4]; 500 µM prostaglandin", "value": "none of the three prostaglandins – PGI2, PGE2, and PGD2 were able to displace a fluorescently-labeled orthosteric ligand"},
      {"measurement": "Inhibition screen", "setting": "[9]", "value": "no effect"},
      {"measurement": "MIDAS enrichment, statistical significance", "setting": "[1]", "value": "significantly enriched"}
    ]},
    {"smiles": "Nc1ncnc2c1ncn2[C@@H]1O[C@H](CSCC[C@H](N)C(=O)O)[C@@H](O)[C@H]1O", "note": "[SAH, S-adenosyl-L-homocysteine]", "values": [
      {"measurement": "effect on affinity of fluorescently labeled NECA to A2AR", "setting": "[4]; 100 µM SAH or DA", "value": "reduced the affinity of NECA"},
      {"measurement": "EC50", "setting": "[5]", "value": 5, "unit": "µM"},
      {"measurement": "agonist efficacy", "setting": "[5]", "value": "full agonists"},
      {"measurement": "fold decrease/reduction in potency compared to adenosine", "setting": "[5]", "value": "> 250", "unit": "fold"},
      {"measurement": "Activation screen", "setting": "[5]", "value": "activated A2AR; also recorded: sub-maximal activation"},
      {"measurement": "EC50", "setting": "[6]; Homo sapiens, HEK293", "value": "~5", "unit": "µM"},
      {"measurement": "MIDAS enrichment, statistical significance", "setting": "[1]", "value": "did not meet the statistical significance threshold"}
    ]}
  ]
}
